# Bioassay records from PubChem BioAssay.
# MsrA inh: bovine MsrA enzyme inhibitors, primary screen, biochemical, absorbance, HTS; Methionine sulfoxide reductase A (Bos taurus); purified bovine MsrA, absorbance read-out; inhibition, % at 15.5 µM; actives 0.75% (n = 360,000); AID 651718, 2012; in the data active means inhibition above about 4.5%;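 further: 0% = vehicle wells with enzyme and 100% = reference inhibitor wells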
# AI-2 QS modul: Vibrio harveyi AI-2 quorum sensing modulators, primary screen, JMH597 strain, luminescence/OD600 ratio; Vibrio harveyi JMH597 AI-2 luminescence/OD600 ratio, 9 h; active compounds read low; strain lacks LuxN and CqsS sensors; 0 = neutral-control median; activity change, % at 7.5 µM; actives 0.4% (n = 300,000); in the data active means activity change below about -75%, passing the limit was not always enough;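 further: luminescence divided by OD600 gain over 9 h not by final OD600 alone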
# Tb MetRS inh: T. brucei MetRS inhibitors, primary screen, biochemical, luminescence | purified T. brucei MetRS, ATP depletion, Kinase-Glo luminescence | inhibition, % at 11.9 µM | actives 0.4% (n = 360,000) | AID 624268, 2012;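 active means inhibition above a per-plate cutoff of the control wells' mean inhibition plus 3 SD, cut at about 5.5% in these data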;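 further: 0% = DMSO wells median and 100% = median of wells with control inhibitor compound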
#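 System: purified T. brucei MetRS enzyme / Detection: Kinase-Glo luciferase luminescence reporting remaining unconsumed ATP / Medium: HEPES buffer with MgCl2, KCl, DTT, spermine, BSA, pyrophosphatase / Replication: singlicate, one well per compound / Evaluation: percent inhibition relative to median high and low control wells / Schedule: 2 h aminoacylation at 25 °C after 15 min preincubation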
# bovine MsrA act: bovine MsrA enzyme activators, primary screen, biochemical, absorbance, HTS; actives 0.3% (n = 360,000); purified bovine MsrA, absorbance read-out; activation, % at 10.6 µM; in the data active means activation above about 7.5%;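 further: 0% = vehicle and 100% = reference activator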
# HTR2A ag: mouse Htr2a agonists via beta-arrestin recruitment, primary screen, cell-based, luminescence. 5-hydroxytryptamine receptor 2A (Mus musculus), P35363. CHO-K1 mHTR2A beta-arrestin complementation; percent of 30 µM serotonin response. activation, % at 7.6 µM. actives 0.66% (n = 360,000);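 active means activation above a run cutoff, the mean activation of all tested compounds plus 3 SD, cut at about 14% in these data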;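 further: 0% = plate median of compound wells and 100% = 30 µM serotonin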
# AHR activator: AHR activators, primary screen, cell-based, luminescence, luciferase reporter, human | actives 2.5% (n = 320,000) | AHR-responsive luciferase reporter cells | AID 2796, 2010 | Aryl hydrocarbon receptor (Homo sapiens), P35869 | activation, % at 5 µM; in the data active means activation above about 47%;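 further: 0% = vehicle wells and 100% = reference agonist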
# Target sequence (P35869 whole entry, looked up): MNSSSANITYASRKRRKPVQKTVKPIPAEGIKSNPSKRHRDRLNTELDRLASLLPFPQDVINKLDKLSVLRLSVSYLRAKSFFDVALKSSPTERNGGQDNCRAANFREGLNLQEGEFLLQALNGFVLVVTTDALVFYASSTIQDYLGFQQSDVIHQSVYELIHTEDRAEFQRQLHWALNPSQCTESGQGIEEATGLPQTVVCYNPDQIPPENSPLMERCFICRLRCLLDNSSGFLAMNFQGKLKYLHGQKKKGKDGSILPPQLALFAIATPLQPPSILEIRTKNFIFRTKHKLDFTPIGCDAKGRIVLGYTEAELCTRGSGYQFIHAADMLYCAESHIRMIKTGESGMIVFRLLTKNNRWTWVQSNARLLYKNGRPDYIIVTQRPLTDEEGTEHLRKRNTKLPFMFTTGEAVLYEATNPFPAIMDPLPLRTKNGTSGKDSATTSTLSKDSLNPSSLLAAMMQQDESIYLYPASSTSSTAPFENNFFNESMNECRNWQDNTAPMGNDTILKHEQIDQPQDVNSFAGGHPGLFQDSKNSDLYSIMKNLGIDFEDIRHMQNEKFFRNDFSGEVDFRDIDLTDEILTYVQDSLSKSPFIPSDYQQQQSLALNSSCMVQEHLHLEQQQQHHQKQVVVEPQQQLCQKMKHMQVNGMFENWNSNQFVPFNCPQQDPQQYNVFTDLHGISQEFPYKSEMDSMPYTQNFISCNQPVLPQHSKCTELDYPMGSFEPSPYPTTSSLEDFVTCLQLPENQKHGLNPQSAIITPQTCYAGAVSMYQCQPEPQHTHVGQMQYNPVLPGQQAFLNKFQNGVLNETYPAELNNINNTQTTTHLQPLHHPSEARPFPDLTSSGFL
# The depositor's hits bear a star; x = not tested or not shown. Shown are actives, neighbours in structure and some others; about 4.4% of the full set was active somewhere.
SMILES,MsrA inh,AI-2 QS modul,Tb MetRS inh,bovine MsrA act,HTR2A ag,AHR activator
CCOc1ccc(Nc2ncnc3ccc([N+](=O)[O-])cc23)cc1,1.9,x,-0.1,-1.8,-0.3,50.3*
O=C1c2ccccc2C(=O)N1CCCOc1ccccc1,0.4,-7.3,-0.9,-3.5,1.4,66.2*
O=C1NC(=O)C(=Cc2ccccc2)N1,3.5,x,-0.3,-2.7,7.6,x
Cc1sc2nc(SCC(=O)N3CCOCC3)[nH]c(=O)c2c1-c1ccccc1,0.6,16.9,0.6,-2.8,1.2,48.6*
COC(=O)[C@]12C[C@H](CC(=O)N3CCN(C(=O)C4CC4)CC3)C(=O)N(Cc3ccccc3)C1=C[C@H](C(C)(C)C)O[C@@H]2C,-0.2,x,x,x,x,x
CC1CCN(C(C(=O)Nc2ccc3c(c2)OCO3)c2ccccc2)CC1 (centres undefined),-1.6,-1.1,-0.1,-0.9,-2.5,47.9*
Cc1ccc(C(=O)Nc2cccc(C(F)(F)F)c2)cc1Nc1ccccn1,-0.1,10.0,-0.2,-0.7,-11.1,50.4*
Clc1ccc(-c2nc3n(n2)Cc2ccccc2-3)cc1,-1.1,23.0,-0.1,1.2,-3.5,74.1*
Cc1cc(C)c2c3c(c(-c4ccccc4)n2n1)c(=O)n(C)c(=O)n3C,-0.6,x,-1.1,-13.9,0.1,x
Cc1cc(C)cc(-c2nnc(SCC(=O)NCC3CCCO3)o2)c1 (centres undefined),0.8,x,-0.4,-8.4,7.6,x
Cc1ccc(-c2noc(-c3cc4ccccc4oc3=O)n2)cc1,-0.2,24.4,-0.6,0.7,-0.6,0.9
COc1ccc2[nH]cc(C(=O)C(=O)N3CCCCC3)c2c1,1.1,-4.1,-0.8,-2.5,-6.7,-0.6
NS(=O)(=O)c1ccc(-c2ccc(/C=C3\C(=O)Nc4ccccc43)o2)cc1,x,13.1,x,x,x,74.1*
CCCSc1nnc2nc3c(nn12)c1ccccc1n3C,-0.3,33.1,-0.4,-3.0,-1.5,49.9*
Cc1cccc(NNC(N)=S)c1,-1.6,-3.1,-0.1,-1.0,-3.3,1.8
Oc1ccc(/C=N/n2cc(-c3ccccc3)[nH]c2=S)cc1,4.1,29.5,-0.3,-7.2,1.1,64.2*
CC(C)CC1O[C@@H](C)[C@@H]2CN3CCc4c([nH]c5ccccc45)[C@@H]3C[C@@H]2N1C (some centres undefined),0.5,x,x,x,x,x
CCOc1cccc2sc(NC(=O)CCS(=O)(=O)c3ccccc3)nc12,-1.2,12.1,-0.8,-10.1,-0.4,57.1*
CCCCC(=O)Nc1ccc(NC(=O)c2ccc(C)c([N+](=O)[O-])c2)cc1OC,1.1,25.9,0.2,-3.4,-5.9,71.9*
O=C(/C=C/c1ccc(Br)cc1)c1ccc(NC2=NCCCS2)cc1,4.8*,11.7,0.5,-3.9,-9.0,3.5
CCOc1ccccc1N1CCN(CC(=O)Nc2ccnn2C2CCCC2)CC1,0.2,x,-0.2,-1.2,-11.6,1.0
COc1cccc(/C=N/NC(=O)c2cnn(-c3ccccc3)c2N)c1,0.1,15.9,-0.6,-4.4,-4.5,68.2*
COc1cccc(-n2c(SCC(N)=O)nnc2-c2c[nH]c3ccccc23)c1,-0.1,25.0,11.4*,0.3,-4.1,12.5
O=C(c1ccc(Br)o1)N1CCN(c2ccc3nnc(-c4ccc(F)cc4)n3n2)CC1,0.6,-10.3,0.0,-1.6,-4.1,47.2*
COC(=O)c1cn[nH]c1NC(=S)Nc1ccc(Cl)c(Cl)c1,0.3,4.3,-0.3,-1.1,2.5,48.5*
SMILES,MsrA inh,AI-2 QS modul,Tb MetRS inh,bovine MsrA act,HTR2A ag,AHR activator
CCOc1ccc(-c2nc(CSCC(=O)N3CCN(C(=O)c4ccco4)CC3)c(C)o2)cc1,-0.3,22.5,0.7,-0.8,-2.9,4.0
Cc1nn(-c2ccccc2)c2sc(C(=O)N3CCOCC3)cc12,-1.1,18.4,-0.8,-1.2,4.2,77.9*
COc1ccc2nc(NCc3ccccc3)[nH]c2c1,-0.1,8.9,1.3,-7.8,7.8,17.3
CC1CC(C)CN(C(=O)C2CCCN(c3ncnc4c3nc3n4CCCCC3)C2)C1 (centres undefined),-0.4,-76.2*,-0.9,2.2,-0.6,-0.6
CCCn1nnc(NC(=O)c2ccccc2Cl)n1,1.2,24.7,-0.4,-2.3,-1.8,1.5
O=C(N/N=C/CCc1ccccc1)c1ccc(CN2c3cccc4cccc(c34)S2(=O)=O)cc1,0.7,1.0,-0.7,-8.4,1.3,3.6
CC(Oc1ccccc1)C(=O)Nc1ccc(NC(=O)c2ccccc2)cc1 (centres undefined),-1.2,15.2,0.1,-5.1,7.0,1.9
O=C(Nc1ccc(Br)cn1)c1ccc2ccccc2c1,-1.2,15.3,0.0,-3.0,-1.3,47.8*
O=C(N/N=C/c1cc2c(cc1Cl)OCO2)c1cccc(Br)c1,1.1,5.7,-0.4,-5.6,3.8,32.3
Brc1ccc2[nH]c3c(N4CCc5ccccc5C4)ncnc3c2c1,x,25.6,x,x,x,50.8*
CCc1ccccc1NC1=NCC(=O)N1Cc1ccc2c(c1)OCO2,0.6,19.0,-0.8,-1.7,-1.6,33.4
Cc1ccsc1/C=N/n1c(-c2cc(-c3ccccc3)n[nH]2)n[nH]c1=S,-0.8,6.4,0.6,-0.4,0.7,2.2
CCOC(=O)c1ccc(NC(=O)Cn2nnc(-c3ccc(F)cc3)n2)cc1,1.2,2.9,0.1,-0.7,0.6,1.2
CC(Oc1ccc(C#N)cc1)C(=O)N1CC=C(c2ccccc2)CC1 (centres undefined),-0.8,x,0.1,-5.0,1.8,-1.6
COCc1cc(N2CCN(C(=O)OC(C)(C)C)C[C@H]2C)ccc1N1CCS(=O)(=O)CC1,0.2,x,x,x,x,x
O=C(NCC1CCN(C(=O)C(=O)c2cccs2)CC1)c1ccc2ccccc2c1,0.3,x,x,x,x,x
NC(=O)Cn1cc(C(=O)COc2ccccc2)c2ccccc21,0.6,20.3,x,x,x,74.6*
COc1ccc2sc(-c3ccc(N(C)C)cc3)c(C#Cc3cncn3C)c2c1,2.6,x,-0.3,-4.1,4.3,71.2*
Cc1cccc(C(=O)NCC(=O)N2CCCC2)c1,-0.3,12.9,-0.8,-1.6,-4.1,3.1
CCCCNC(=O)c1ccc2c(c1)C(=O)N(Cc1ccncc1)C2=O,1.5,18.8,-0.5,-1.2,0.9,x
O=C(/C=C/c1ccco1)NC(=S)Nc1ccccn1,2.4,6.0,-0.6,-7.2,-1.3,66.0*
O=C1NC(c2ccc(Br)cc2)Nc2sc3c(c21)CCC3 (centres undefined),0.7,8.8,0.5,-1.6,-1.2,77.0*
CCn1c2ccccc2c2cc(NC(=O)c3ccc(=O)oc3)ccc21,4.4,-30.2,-0.2,1.2,-5.2,57.6*
O=C(N[C@H](C(=O)N1CCC[C@H]1C(=O)NCCc1ccccc1Cl)C1CCCCC1)C1CC1,-0.9,x,x,x,x,x
COC(=O)[C@]12C[C@H](CC(=O)NCc3cccc4ccccc34)C(=O)N(Cc3ccccc3)C1=C[C@H](C1CCCC1)O[C@@H]2C,0.0,x,x,x,x,x
